# From ChEMBL document CHEMBL2069191, “Antitrypanosomal and antioxidant properties of 4-hydroxycoumarins derivatives” (2012)
# The source made the active and inactive calls. The rule behind the calls is not given here.
# Test system: Trypanosoma cruzi
# Experiment: Antitrypanosomal activity against trypomastigote stage of Trypanosoma cruzi Dm28c at 10 umol/L after 24 hrs by MTT assay
# Assay type: functional
# Outline: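 Parasites at 10⁷ per mL exposed to compound in DMSO ([…] final as printed, DMSO below 0.1% v/v) for 24 h at 37 °C. Nifurtimox served as positive control. Colorimetric read-out of viable parasites by absorbance at 570 nm.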
row,SMILES,Activity
1,Cc1ccc(-c2c(O)c3ccccc3oc2=O)cc1,16.7%
2,O=c1oc2ccccc2c(O)c1-c1cccc(O)c1,3.9%
3,O=c1oc2ccc(Cl)cc2c(O)c1-c1cccc(O)c1,inactive
4,O=c1oc2ccccc2c(O)c1-c1ccc(Cl)cc1,30.7%
5,COc1ccc(-c2c(O)c3ccccc3oc2=O)cc1,1.6%
6,O=c1cc(O)c2ccccc2o1,inactive
7,CC1CS(=O)(=O)CCN1/N=C/c1ccc([N+](=O)[O-])o1 (centres undefined) [NIFURTIMOX],52.5%
8,O=c1oc2ccccc2c(O)c1-c1ccccc1,21.1%

# Test system: not listed separately
# Experiment: Antioxidant activity against APPH radical assessed as trolox equivalent incubated for 15 mins prior to APPH addition measured every 1 min by 120 mins by fluorescein-based ORAC method
# Assay type: functional
# Outline: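 Peroxyl-radical scavenging by ORAC-FL. Fluorescein (40 nM final) and compound in methanol (0.3–2 M range, as printed) in 75 mM sodium phosphate buffer pH 7.4. Preincubated 15 min at 37 °C, then AAPH (18 mM final) added. Fluorescence read at ex 485/em 528 nm every 1 min for 120 min. Area under the decay curve calculated, expressed relative to trolox. Means SD.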
row,SMILES,Activity
1,Cc1ccc(-c2c(O)c3ccccc3oc2=O)cc1,6.5 equiv
2,O=c1oc2ccccc2c(O)c1-c1cccc(O)c1,4.9 equiv
3,O=c1oc2ccc(Cl)cc2c(O)c1-c1cccc(O)c1,7.7 equiv
4,O=c1oc2ccccc2c(O)c1-c1ccc(Cl)cc1,3.9 equiv
5,COc1ccc(-c2c(O)c3ccccc3oc2=O)cc1,5.7 equiv
6,Oc1cc(O)c2c(c1)OC(c1ccc(O)c(O)c1)C(O)C2 (centres undefined),6.76 equiv
7,O=c1cc(O)c2ccccc2o1,4.2 equiv
8,O=c1oc2ccccc2c(O)c1-c1ccccc1,4.4 equiv
9,O=c1c(O)c(-c2ccc(O)c(O)c2)oc2cc(O)cc(O)c12,7.28 equiv

# Test system: not listed separately
# Experiment: Antioxidant activity assessed as inhibition of hydroxyl radical production at 1 mM after 5 mins by ESR spectrophotometry
# Assay type: functional
# Outline: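 Hydroxyl radical generated in N,N-dimethylformamide with NaOH (3 mM final), DMPO spin trap (30 mM final) and 30% hydrogen peroxide. Compounds at 1 mM final. EPR spectrum recorded after 5 min of reaction, with % scavenging derived from it.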
row,SMILES,inhibition
1,Cc1ccc(-c2c(O)c3ccccc3oc2=O)cc1,34.6%
2,O=c1oc2ccccc2c(O)c1-c1cccc(O)c1,40.2%
3,O=c1oc2ccc(Cl)cc2c(O)c1-c1cccc(O)c1,100%
4,O=c1oc2ccccc2c(O)c1-c1ccc(Cl)cc1,31.3%
5,COc1ccc(-c2c(O)c3ccccc3oc2=O)cc1,46.3%
6,O=c1cc(O)c2ccccc2o1,61.9%
7,O=c1oc2ccccc2c(O)c1-c1ccccc1,45.1%
